From ChEMBL document CHEMBL3758071, “Phomanolides A and B from the Fungus Phoma sp.: Meroterpenoids Derived from a Putative Tropolonic Sesquiterpene via Hetero-Diels-Alder Reactions” (J Nat Prod, 2015)
Active and inactive are the calls of the source. The rule behind the calls is not given here.

How the values were obtained:
Type in all cases: functional, cell-based
HeLa [1] = assay: Antiproliferative activity against human HeLa cells at 20 ug/ml after 48 hrs by MTT assay
T-24 = assay: Antiproliferative activity against human T24 cells at 20 ug/ml after 48 hrs by MTT assay
A549 [2] = assay: Antiproliferative activity against human A549 cells at 20 ug/ml after 48 hrs by MTT assay
SH-SY5Y [3] = assay: Antiproliferative activity against human SH-SY5Y cells at 20 ug/ml after 48 hrs by MTT assay
HCT-116 = assay: Antiproliferative activity against human HCT116 cells at 20 ug/ml after 48 hrs by MTT assay
H4 = assay: Antiproliferative activity against human H4 cells at 20 ug/ml after 48 hrs by MTT assay
U-251 [4] = assay: Antiproliferative activity against human U251 cells at 20 ug/ml after 48 hrs by MTT assay
[5] = Antiproliferative activity against human H4 cells after 48 hrs by MTT assay; settings: H4, 48 h
How it was run: (§1)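 H4 and U251 glioma cells were maintained in MEM-EBSS with 10% FBS at 37 °C and 5% CO2. Cells were plated at 10^4 per well and attached overnight. They were treated 4 h with serially diluted compound (DMSO stock 10 mg/mL; vehicle 0.2% DMSO), then given fresh DMEM for 48 h. MTT (0.5 mg/mL) was added for 3 h, DMSO used to solubilise, and A540 read. IC50 reported.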

U-251 [6] = assay: Antiproliferative activity against human U251 cells after 48 hrs by MTT assay; settings: U-251, 48 h; how it was run: as §1
[7] = Antiproliferative activity against human T24 cells after 48 hrs by MTT assay; settings: T-24, 48 h
How it was run: (§2)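 A549, T24 and HCT116 cells were grown in McCoy's 5A with 10% FBS at 37 °C and 5% CO2. Cells were seeded at 10^4 per well and attached overnight. They were exposed for 4 h to serial dilutions (DMSO stock 10 mg/mL; vehicle 0.2% DMSO), then grown 48 h in fresh DMEM. MTT (0.5 mg/mL) was added for 3 h, formazan dissolved in DMSO, and A540 read. IC50 reported.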

[8] = Antiproliferative activity against human HCT116 cells after 48 hrs by MTT assay; settings: HCT-116, 48 h; how it was run: as §2
A549 [9] = assay: Antiproliferative activity against human A549 cells after 48 hrs by MTT assay; settings: A549, 48 h; how it was run: as §2
SH-SY5Y [10] = assay: Antiproliferative activity against human SH-SY5Y cells after 48 hrs by MTT assay
How it was run: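 SH-SY5Y cells were grown in DMEM with 10% FBS at 37 °C and 5% CO2, seeded at 10^4 cells/well and left to attach overnight. Cells were exposed to serial dilutions from a 10 mg/mL DMSO stock (vehicle 0.2% DMSO) for 4 h at 37 °C, then grown 48 h in fresh DMEM. MTT (0.5 mg/mL) was added for 3 h in the dark, formazan dissolved in DMSO, and absorbance read at 540 nm.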

HeLa [11] = assay: Antiproliferative activity against human HeLa cells after 48 hrs by MTT assay
How it was run: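 HeLa cells were grown in RPMI 1640 with 10% FBS at 37 °C and 5% CO2 and seeded at 10^4 per well overnight. Serial dilutions (DMSO stock 10 mg/mL; vehicle 0.2% DMSO) were applied for 4 h at 37 °C, then the medium was replaced with fresh DMEM for 48 h. MTT (0.5 mg/mL) was added for 3 h in the dark, formazan dissolved in DMSO, and absorbance read at 540 nm. IC50 reported.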

IC50 (SH-SY5Y [10]) [µM] | SMILES | Activity (HeLa [1]) | Activity (T-24) | Activity (A549 [2]) | Activity (SH-SY5Y [3]) | Activity (HCT-116) | Activity (H4) | Activity (U-251 [4]) | IC50 [5] [µM] | IC50 (U-251 [6]) [µM] | IC50 [7] [µM] | IC50 [8] [µM] | IC50 (A549 [9]) [µM] | IC50 (HeLa [11]) [µM]
 | C/C1=C/CC(C)(C)/C=C/C[C@]2(C)OC3=CC(=O)O[C@]4(C)CC(=O)O[C@]34C[C@H]2C[C@@H]1O | inactive | inactive | inactive | inactive | inactive | inactive | inactive |  |  |  |  |  | 
> 100 | Cn1nnc2c(C(N)=O)ncn2c1=O [TEMOZOLOMIDE] |  |  |  |  |  |  |  | > 100 | > 100 |  |  |  | 
81.1 | CC1=CC(=O)O[C@@]12C[C@H]1C[C@H](O)[C@@]3(C)Oc4cc(O)cc(C)c4C[C@H]3CC(C)(C)/C=C/C[C@]1(C)O/C2=C\C(=O)O |  |  |  |  |  |  |  |  |  |  |  |  | 14.3
 | C/C1=C/CC(C)(C)[C@@H]2O[C@H]2C[C@@]2(C)O[C@@H]2C[C@@H]1O | inactive | inactive | inactive | inactive | inactive | inactive | inactive |  |  |  |  |  | 

SMILES | IC50 (SH-SY5Y [10]) [µM] | Activity (HeLa [1]) | Activity (T-24) | Activity (A549 [2]) | Activity (SH-SY5Y [3]) | Activity (HCT-116) | Activity (H4) | Activity (U-251 [4]) | IC50 [5] [µM] | IC50 (U-251 [6]) [µM] | IC50 [7] [µM] | IC50 [8] [µM] | IC50 (A549 [9]) [µM] | IC50 (HeLa [11]) [µM]
Cc1cc(=O)c(O)cc2c1C[C@H]1CC(C)(C)/C=C/C[C@]3(C)Oc4cc(O)c(=O)cc(C)c4C[C@H]3C[C@H](O)[C@@]1(C)O2 | 0.08 |  |  |  |  |  |  |  | 0.13 | 0.1 | 0.0125 | 0.0312 | 0.0306 | 0.0082
